Source: ChEMBL document CHEMBL4177531, “Cytotoxic Naphthoquinone and Azaanthraquinone Derivatives from an Endophytic Fusarium solani” (J Nat Prod, 2017)

Key:
HeLa = experiment: Cytotoxicity against human HeLa cells assessed as reduction in cell viability incubated for 96 hrs by MTT assay; assay type: functional, cell-based
Outline: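 HeLa monolayers kept in DMEM with 10% v/v FBS and 2 mM L-glutamine at 37 °C under humidified 5% CO2. Cells were seeded at 5000–20 000 per well and preincubated 24 h. Compound was added in triplicate, with doxorubicin as positive control. After 96 h continuous exposure, viability was read by MTT absorbance at 570 nm. IC50 came from dose–response analysis.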

MDA-MB-231 = experiment: Cytotoxicity against human MDA-MB-231 cells assessed as reduction in cell viability incubated for 96 hrs by MTT assay; assay type: functional, cell-based; details: MDA-MB-231, 96 h
Outline: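 Triple-negative breast line MDA MB231 was grown as monolayer at 37 °C under humidified 5% CO2 and plated at 5000–20 000 cells/well depending on line. After 24 h, compound was added in triplicate, with doxorubicin as positive control. Cells were exposed continuously for 96 h, then MTT colorimetry read at 570 nm. IC50 came from dose–response fitting.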

MIA PaCa-2 = experiment: Cytotoxicity against human MIAPaCa2 cells assessed as reduction in cell viability incubated for 96 hrs by MTT assay; assay type: functional, cell-based; details: MIA PaCa-2, 96 h
Outline: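 Pancreatic adenocarcinoma MIA PaCa2 cells were cultured in DMEM plus 2 mM L-glutamine and 10% FBS at 37 °C, 5% CO2. Cells were seeded at 5000–20 000 per well and rested 24 h, then dosed in triplicate for 96 h continuous exposure, with doxorubicin as positive control. Read-out was MTT absorbance at 570 nm; IC50 was derived by dose–response analysis.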

NCI-H1975 = experiment: Cytotoxicity against human NCI-H1975 cells assessed as reduction in cell viability incubated for 96 hrs by MTT assay; assay type: functional, cell-based; details: NCI-H1975, 96 h
Outline: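 NSCLC NCI H1975 cells were maintained in RPMI 1640 with 10% v/v FBS and 1% penicillin–streptomycin at 37 °C, humidified 5% CO2. Cells were seeded at 5000–20 000 per well, given 24 h, then dosed in triplicate for 96 h with doxorubicin as positive control. Viability was measured by MTT at 570 nm, and IC50 was obtained from dose–response curves.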

WI-38 = experiment: Cytotoxicity against human WI38 cells assessed as reduction in cell viability incubated for 96 hrs by MTT assay; assay type: cell-based; details: WI-38, 96 h
Outline: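 WI 38 cells were grown in DMEM with 2 mM L-glutamine, 1× nonessential amino acids, 1% penicillin–streptomycin and 15% FBS at 37 °C, 5% CO2. Cells were plated at 5000–20 000 per well, then 24 h later dosed in triplicate and exposed continuously for 96 h. Read-out was MTT absorbance at 570 nm, with IC50 from dose–response analysis.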

Row | Compound | IC50 (HeLa) | IC50 (MDA-MB-231) | IC50 (MIA PaCa-2) | IC50 (NCI-H1975) | IC50 (WI-38)
1 | COc1cc(O)c2c(c1)C(=O)C1=C(COC(C)(O)C1)C2=O (stereo not given) | 10300 nM | 30700 nM | 20500 nM | 27700 nM | 54300 nM
2 | COc1cccc2c1C(=O)c1c(O)c3c(c(O)c1C2=O)C[C@@](O)(C(=O)CO)C[C@@H]3O[C@H]1C[C@H](N)[C@H](O)[C@H](C)O1 [DOXORUBICIN] | 50 nM | 70 nM | 40 nM | 30 nM | 350 nM
3 | COc1c(O)cc(O)c2c1C(=O)c1cc(C)ncc1C2=O | 710 nM | 730 nM | 640 nM | 340 nM | 6420 nM
4 | COc1cc(O)cc2c1C(=O)c1cnc(C)cc1C2=O | 960 nM | 1510 nM | 980 nM | 610 nM | 5840 nM
